A selection: hits, their analogues and other compounds. The true share with any hit is near 2.2%.
CDK5 p35 inh – inhibitors of human CDK5/p35 kinase | Q00535+Q15078 | Recombinant CDK5/p35, ADP-Glo luminescence, 60 min | inhibition, % at 10 µM | 330,000 compounds, 0.01% hits;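 active means highest replicate inhibition of at least 50% and at least 75% of replicates reaching 50%; inconclusive means only one of the two criteria met; inactive means both criteria failed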;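 further: plate controls were DMSO neutral control for no effect and GW8510 at 10 µM for full effect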
Target sequence (Q00535 whole entry, looked up): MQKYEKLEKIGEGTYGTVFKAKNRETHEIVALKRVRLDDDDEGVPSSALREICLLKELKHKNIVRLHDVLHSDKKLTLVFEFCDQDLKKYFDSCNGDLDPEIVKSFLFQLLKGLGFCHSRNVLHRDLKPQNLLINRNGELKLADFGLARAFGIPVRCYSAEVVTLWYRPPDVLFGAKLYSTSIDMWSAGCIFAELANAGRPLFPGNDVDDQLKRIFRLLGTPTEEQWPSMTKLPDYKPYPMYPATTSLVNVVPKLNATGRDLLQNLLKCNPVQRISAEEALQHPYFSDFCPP
Target sequence (Q15078 whole entry, looked up): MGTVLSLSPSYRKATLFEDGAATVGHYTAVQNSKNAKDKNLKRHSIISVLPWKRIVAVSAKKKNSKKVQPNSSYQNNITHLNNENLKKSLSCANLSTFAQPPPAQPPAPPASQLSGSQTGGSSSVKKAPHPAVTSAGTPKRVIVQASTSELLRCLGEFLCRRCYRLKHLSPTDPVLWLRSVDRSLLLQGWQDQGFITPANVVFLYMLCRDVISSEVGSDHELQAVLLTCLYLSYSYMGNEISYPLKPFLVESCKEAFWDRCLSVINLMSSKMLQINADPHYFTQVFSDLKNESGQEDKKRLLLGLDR
dFosB act – mouse delta FosB homodimer activation | P13346 | activation, % at 25 µM | 340,000 compounds, 0.99% hits | purified delta FosB, TAMRA-CDK5 oligo fluorescence polarization; percent of positive-control signal above neutral wells;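 active means mean activation above about 17%, with every replicate also reaching it, limit read from the data, passing the limit was not always enough; inconclusive means only one of the two conditions met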
CAL PDZ FP-1 – human CAL PDZ-peptide interaction inhibition. purified CAL PDZ, TMR-peptide fluorescence polarization, 1 h. inhibition, % at 20 µM. 330,000 compounds, 0.02% hits. Q9HD26;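 active means highest replicate inhibition of at least 40%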;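 further: plate controls were DMSO neutral control wells for no effect and unlabeled competitor peptide control wells for full effect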
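Test system: tagged CAL PDZ domain / Buffer or medium: sodium phosphate/NaCl buffer pH 7.4 with TCEP, IgG, Thesit / Reagent: TMR-labelled reporter peptide T*-PRC34 bound in PDZ groove / Compound dosing: single point, 20 µM / Schedule: 1 h incubation at room temperature before polarization reading / Technique: fluorescence polarization (mP) / Benchmarks: unlabelled peptide, DMSO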
Rtt109 Vps75 – C. albicans Rtt109 histone acetyltransferase inhibition | Q5AAJ8 | purified Rtt109/Vps75, ThioGlo CoA-SH fluorescence, 4 h | inhibition, % at 34.9 µM | 330,000 compounds, 0.16% hits | AID 540336;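 active means inhibition of at least 50% in every replicate; inconclusive means best replicate reaches 50% inhibition but some replicates fall short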
CAL PDZ FP-2 – blocks peptide binding to the human CAL PDZ domain. Q9HD26. purified CAL PDZ, TMR-peptide fluorescence polarization, 1 h. inhibition, % at 24.9 µM. 300,000 compounds, 0.92% hits. AID 602252;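 active means mean inhibition of at least 30% with at least half of replicates also reaching 30%; inconclusive means no clear call, values can overlap the other calls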;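 further: 0% = DMSO neutral control and 100% = excess unlabeled competitor peptide PRC23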
DYRK1A inh – Dyrk1A (rat) kinase inhibition; ADP-Glo luminescence, NFATc1 peptide; inhibition, % at 12.5 µM; 310,000 compounds, 0.43% hits; in the data active means inhibition above about 50%;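 further: plate controls were vehicle with enzyme for no effect and no enzyme for full effect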
Active calls of the source: *.

What do the screens show for `O=C(Cn1cccc1C(=O)c1ccccc1)NCc1ccccc1Cl`?
CDK5 p35 inh: 0.3; dFosB act: -4.7; CAL PDZ FP-1: -0.5; Rtt109 Vps75: -1.3; CAL PDZ FP-2: active; DYRK1A inh: -1.1

What do the screens show for `O=C(NC(Cc1ccccc1)C(=O)O)/C(=C/c1ccccc1)NC(=O)c1ccco1` (stereo not given)?
CDK5 p35 inh: 0.2; dFosB act: 1.9; CAL PDZ FP-1: -0.4; Rtt109 Vps75: -12.9; CAL PDZ FP-2: 63.1*; DYRK1A inh: 1.2

What do the screens show for `CC(C)c1cc(O)c(-c2ccccc2)c(=O)n1-c1ccc(Cl)cc1`?
CDK5 p35 inh: 1.7; dFosB act: 1.2; CAL PDZ FP-1: 0.3; CAL PDZ FP-2: -5.6; DYRK1A inh: 9.7

How did CC(=O)c1ccc(NC(=O)COC(=O)c2ccccc2Sc2ccccc2C#N)cc1 do in these assays?
CDK5 p35 inh: -0.2; dFosB act: 39.5*; CAL PDZ FP-1: -2.8; Rtt109 Vps75: -14.0; CAL PDZ FP-2: 2.1; DYRK1A inh: 5.5

How did COc1ccc(/C=N/n2c(=O)[nH]c3c([nH]c4ccc(F)cc43)c2=O)cc1CN1CCCCC1 do in these assays?
CDK5 p35 inh: 0.1; dFosB act: 31.5*; CAL PDZ FP-1: -0.7; Rtt109 Vps75: 13.0; CAL PDZ FP-2: 3.0; DYRK1A inh: 0.6

How did CC(C)N(CCO)Cc1nc(C(c2ccccc2)c2ccccc2)no1 do in these assays?
CDK5 p35 inh: -0.7; dFosB act: -2.5; CAL PDZ FP-1: -0.7; Rtt109 Vps75: 0.3; CAL PDZ FP-2: -4.4; DYRK1A inh: -12.5

What do the screens show for `O=C(c1ccco1)N(CCC(c1ccccc1)c1ccco1)Cc1ccco1` (stereo not given)?
CDK5 p35 inh: -2.8; dFosB act: -13.8; CAL PDZ FP-1: -1.9; Rtt109 Vps75: 26.5; CAL PDZ FP-2: -1.3; DYRK1A inh: 4.0

How did O=C(Nc1ccc(Cl)cc1)Nn1cnnc1 do in these assays?
CDK5 p35 inh: 0.3; dFosB act: 5.8; CAL PDZ FP-1: 1.0; Rtt109 Vps75: -3.1; DYRK1A inh: 15.9

Results for Cc1ccc(Cn2c(SCC(=O)Nc3cc(C)on3)nc3ccccc3c2=O)cc1 ?
CDK5 p35 inh: 1.0; dFosB act: 65.3*; CAL PDZ FP-1: -1.7; Rtt109 Vps75: -8.4; CAL PDZ FP-2: -4.2; DYRK1A inh: 6.7

How did O=C(Cn1cnc2sc3c(c2c1=O)CCCC3)NCC(=O)Nc1c(F)cc(F)cc1Br do in these assays?
CDK5 p35 inh: 1.3; dFosB act: 69.0*; CAL PDZ FP-1: -0.2; Rtt109 Vps75: -4.3; CAL PDZ FP-2: -0.8; DYRK1A inh: -2.7

What do the screens show for `O=C(NC(=S)Nc1ccc(CN2CCOCC2)cc1)c1ccc(-c2cccc(Cl)c2)o1`?
CDK5 p35 inh: 2.5; dFosB act: 6.9; CAL PDZ FP-1: -1.0; Rtt109 Vps75: 3.8; CAL PDZ FP-2: -4.5; DYRK1A inh: 7.0

Results for O=C1OC(c2ccccc2)=C/C1=C/N1CCOCC1 ?
CDK5 p35 inh: -2.2; dFosB act: 3.3; CAL PDZ FP-1: -2.0; Rtt109 Vps75: 2.9; CAL PDZ FP-2: -3.3; DYRK1A inh: -1.0

How did COCC1CCN(C(=O)c2ccc3oc(CCCc4ccccc4)nc3c2)C1 (stereo not given) do in these assays?
CDK5 p35 inh: 0.5; dFosB act: -7.5; CAL PDZ FP-1: active; Rtt109 Vps75: 7.8; CAL PDZ FP-2: -2.5; DYRK1A inh: -0.1

What do the screens show for `Cc1cc(=O)n2nc(N3CCC(C(=O)NCc4cccc(Br)c4)CC3)sc2n1`?
CDK5 p35 inh: 0.3; dFosB act: -20.1; CAL PDZ FP-1: -0.7; Rtt109 Vps75: 0.7; CAL PDZ FP-2: 119.0*; DYRK1A inh: -3.5

How did CCOC(=O)c1cc2cc(OC)ccc2nc1C do in these assays?
CDK5 p35 inh: -1.4; dFosB act: -12.6; CAL PDZ FP-1: 0.2; Rtt109 Vps75: 15.1; CAL PDZ FP-2: -0.6; DYRK1A inh: 2.8

How did COc1ccccc1OCCC(=O)OCC(=O)Nc1ccc(Br)cc1F do in these assays?
CDK5 p35 inh: 1.1; dFosB act: 1.7; CAL PDZ FP-1: -1.3; Rtt109 Vps75: -12.9; CAL PDZ FP-2: 54.1*

What do the screens show for `COc1ccccc1N(CC(=O)NCCSc1ccccn1)S(=O)(=O)c1ccccc1`?
CDK5 p35 inh: -0.4; dFosB act: 1.5; CAL PDZ FP-1: -0.9; Rtt109 Vps75: 0.1; DYRK1A inh: 0.6

How did Cc1cc(=O)n2[nH]c(CCC(=O)O)nc2n1 do in these assays?
CDK5 p35 inh: -1.0; dFosB act: 1.7; CAL PDZ FP-1: -2.8; Rtt109 Vps75: 32.8; CAL PDZ FP-2: 0.2; DYRK1A inh: -0.9

How did Cc1c(C(=O)Nc2ccc(S(=O)(=O)N(C)C3CCN(C)CC3)cc2)oc2c(Cl)cccc12 do in these assays?
CDK5 p35 inh: 0.5; dFosB act: -44.0; CAL PDZ FP-1: -5.3; Rtt109 Vps75: 66.2*; CAL PDZ FP-2: -5.7; DYRK1A inh: 11.4

What do the screens show for `CC[n+]1c(/C=C/C=C/N(C(C)=O)c2ccccc2)sc2ccccc21`?
CDK5 p35 inh: 2.7; dFosB act: 43.3*; CAL PDZ FP-1: -11.1; Rtt109 Vps75: 10.6; CAL PDZ FP-2: -9.8; DYRK1A inh: 19.7

What do the screens show for `COc1cc2nc(N3CCN(c4cc(C)ccc4C)CC3)nc(N)c2cc1OC`?
CDK5 p35 inh: -1.4; dFosB act: 79.5*; CAL PDZ FP-1: -0.5; Rtt109 Vps75: -1.2; CAL PDZ FP-2: 1.0; DYRK1A inh: 2.7
